Experiments:
Format in all cases: functional
[1] = system: Streptococcus oralis; test: Antimicrobial activity against Streptococcus oralis ATCC 10557 with gyrA Ser114Gly, and parC Ser52Gly, Asn91Asp mutation by broth dilution method
Outline: (§1)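 Ciprofloxacin and levofloxacin MICs were determined by broth dilution following CLSI (formerly NCCLS) guidance. S. pneumoniae ATCC 6303 and ATCC 49619 served as control strains. Reference strains were S. mitis ATCC 49456 and S. oralis ATCC 10557. The clinical isolates came from patients at a Hong Kong teaching hospital.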

[2] = system: Streptococcus oralis; test: Antimicrobial activity against Streptococcus oralis HK575 with gyrA Ser114Gly, Leu155Val and parC Ser52Gly, Asn91Asp, Pro140Ser mutation by broth dilution method; outline: as §1
[3] = system: Streptococcus oralis; test: Antimicrobial activity against Streptococcus oralis HK232 with gyrA Ser114Gly, and parC Ser52Gly, Asn91Asp mutation by broth dilution method; outline: as §1
[4] = system: Streptococcus oralis; test: Antimicrobial activity against Streptococcus oralis HK417 with gyrA Ser114Gly, and parC Ser52Gly, Asn91Asp mutation by broth dilution method; outline: as §1
[5] = system: Streptococcus oralis; test: Antimicrobial activity against Streptococcus oralis HK496 with gyrA Ser114Gly, and parC Ser52Gly, Asn91Asp mutation by broth dilution method; outline: as §1
[6] = system: Streptococcus oralis; test: Antimicrobial activity against Streptococcus oralis HK553 with gyrA Ser114Gly, and parC Ser52Gly, Asn91Asp mutation by broth dilution method; outline: as §1
[7] = system: Streptococcus oralis; test: Antimicrobial activity against Streptococcus oralis HK62 with gyrA Ser114Gly, and parC Ser52Gly, Asn91Asp mutation by broth dilution method; outline: as §1
[8] = system: Streptococcus oralis; test: Antimicrobial activity against Streptococcus oralis HK122 with gyrA Ser114Gly, and parC Ser52Gly, Asn91Asp mutation by broth dilution method; outline: as §1
[9] = system: Streptococcus oralis; test: Antimicrobial activity against Streptococcus oralis HK123 with gyrA Ser114Gly, and parC Ser52Gly, Asn91Asp mutation by broth dilution method; outline: as §1
[10] = system: Streptococcus oralis; test: Antimicrobial activity against Streptococcus oralis HK271 with gyrA Ser114Gly, and parC Ser52Gly, Asn91Asp mutation by broth dilution method; outline: as §1
[11] = system: Streptococcus oralis; test: Antimicrobial activity against Streptococcus oralis HK300 with gyrA Ser114Gly, and parC Ser52Gly, Asn91Asp mutation by broth dilution method; outline: as §1
[12] = system: Streptococcus oralis; test: Antimicrobial activity against Streptococcus oralis HK312 with gyrA Ser114Gly, and parC Ser52Gly, Asn91Asp mutation by broth dilution method; outline: as §1
[13] = system: Streptococcus oralis; test: Antimicrobial activity against Streptococcus oralis HK51with gyrA Ser114Gly, and parC Ser52Gly, Asn91Asp mutation by broth dilution method; outline: as §1
[14] = system: Streptococcus oralis; test: Antimicrobial activity against Streptococcus oralis HK299 with gyrA Ser114Gly, and parC Ser52Gly, Asn91Asp mutation by broth dilution method; outline: as §1
[15] = system: Streptococcus oralis; test: Antimicrobial activity against Streptococcus oralis HK579 with gyrA Ser114Gly, and parC Ser52Gly, Asn91Asp mutation by broth dilution method; outline: as §1
[16] = system: Streptococcus oralis; test: Antimicrobial activity against Streptococcus oralis HK587 with gyrA Ser114Gly, and parC Ser52Gly, Asn91Asp mutation by broth dilution method; outline: as §1
[17] = system: Streptococcus oralis; test: Antimicrobial activity against Streptococcus oralis HK386 with gyrA Ser114Gly, and parC Ser52Gly, Asn91Asp mutation by broth dilution method; outline: as §1
[18] = system: Streptococcus oralis; test: Antimicrobial activity against Streptococcus oralis HK619 with gyrA Ser114Gly, and parC Ser52Gly, Asn91Asp mutation by broth dilution method; outline: as §1
[19] = system: Streptococcus oralis; test: Antimicrobial activity against Streptococcus oralis HK574 with gyrA Ser114Gly, Leu155Val, gyrB Ile385Val, Met483Thr, Ser494Thr and parC Ser52Gly, Asn91Asp mutation by broth dilution method; outline: as §1
[20] = system: Streptococcus oralis; test: Antimicrobial activity against Streptococcus oralis HK816 with gyrA Ser81Leu, Ser114Gly and parC Ser52Gly, Ser79Tyr, Asn91Asp mutation by broth dilution method; outline: as §1
[21] = system: Streptococcus oralis; test: Antimicrobial activity against Streptococcus oralis HK754 with gyrA Ser81Leu, Ser114Gly, gyrB Ser494Thr, parC Ser52Gly, Asp83Tyr, Asn91Asp and parE Arg447Ser mutation by broth dilution method; outline: as §1
[22] = system: Streptococcus mitis; test: Antimicrobial activity against Streptococcus mitis ATCC 49456 with gyrA Ser114Gly, and parC Ser52Gly, Asn91Asp, Glu135Asp mutation by broth dilution method; outline: as §1
[23] = system: Streptococcus mitis; test: Antimicrobial activity against Streptococcus mitis HK260 with gyrA Ser114Gly, and parC Ser52Gly, Asn91Asp mutation by broth dilution method; outline: as §1
[24] = system: Streptococcus mitis; test: Antimicrobial activity against Streptococcus mitis HK141 with gyrA Ser114Gly, and parC Ser52Gly, Asn91Asp mutation by broth dilution method; outline: as §1
[25] = system: Streptococcus mitis; test: Antimicrobial activity against Streptococcus mitis HK188 with gyrA Ser114Gly, and parC Ser52Gly, Asn91Asp, Glu135Asp mutation by broth dilution method; outline: as §1
[26] = system: Streptococcus mitis; test: Antimicrobial activity against Streptococcus mitis HK651 with gyrA Ser114Gly, and parC Ser52Gly, Asn91Asp mutation by broth dilution method; outline: as §1
[27] = system: Streptococcus mitis; test: Antimicrobial activity against Streptococcus mitis HK137453 with gyrA Ser114Gly, and parC Ser52Gly, Asn91Asp mutation by broth dilution method; outline: as §1
[28] = system: Streptococcus mitis; test: Antimicrobial activity against Streptococcus mitis HK680 with gyrA Ser114Gly, and parC Ser52Gly, Asn91Asp mutation by broth dilution method; outline: as §1
[29] = system: Streptococcus mitis; test: Antimicrobial activity against Streptococcus mitis HK125807 with gyrA Ser114Gly, and parC Ser52Gly, Asn91Asp mutation by broth dilution method; outline: as §1
[30] = system: Streptococcus mitis; test: Antimicrobial activity against Streptococcus mitis HK467 with gyrA Ser114Gly, Leu155Val and parC Ser52Gly, Asn91Asp, mutation by broth dilution method; outline: as §1
[31] = system: Streptococcus mitis; test: Antimicrobial activity against Streptococcus mitis HK666 with gyrA Ser114Gly, and parC Ser52Gly, Asn91Asp, Glu135Asp mutation by broth dilution method; outline: as §1
[32] = system: Streptococcus mitis; test: Antimicrobial activity against Streptococcus mitis HK135786 with gyrA Ser114Gly, and parC Ser52Gly, Asn91Asp mutation by broth dilution method; outline: as §1
[33] = system: Streptococcus mitis; test: Antimicrobial activity against Streptococcus mitis HK29 with gyrA Ser114Gly, and parC Ser52Gly, Asn91Asp mutation by broth dilution method; outline: as §1
[34] = system: Streptococcus mitis; test: Antimicrobial activity against Streptococcus mitis HK677 with gyrA Ser81Leu, Ser114Gly, gyrB Ser494Thr, parC Ser52Gly, Asp83Tyr, Asn91Asp and parE Arg447Ser mutation by broth dilution method; outline: as §1
[35] = system: Streptococcus viridans; test: Antimicrobial activity against Viridans streptococcus L2 with gyrA Ser114Gly, gyrB Ser494Thr and parC Ser52Gly, Asn91Asp mutation by broth dilution method; outline: as §1
[36] = system: Streptococcus viridans; test: Antimicrobial activity against Viridans streptococcus L7 with gyrA Ser114Gly, gyrB Ser494Thr and parC Ser52Gly, Asn91Asp mutation by broth dilution method; outline: as §1
[37] = system: Streptococcus viridans; test: Antimicrobial activity against Viridans streptococcus L16 with gyrA Ser114Gly, gyrB Ser494Thr and parC Ser52Gly, Asn91Asp mutation by broth dilution method; outline: as §1
[38] = system: Streptococcus viridans; test: Antimicrobial activity against Viridans streptococcus L17 with gyrA Ser114Gly, gyrB Ser494Thr and parC Ser52Gly, Asn91Asp mutation by broth dilution method; outline: as §1
[39] = system: Streptococcus viridans; test: Antimicrobial activity against Viridans streptococcus L18 with gyrA Ser114Gly, Asp142Asn, gyrB Ser494Thr and parE Ile460Val mutation by broth dilution method; outline: as §1
[40] = system: Streptococcus viridans; test: Antimicrobial activity against Viridans streptococcus L19 with gyrA Ser114Gly, gyrB Ser494Thr, parC Ser52Gly, Asn91Asp and parE Ile460Val mutation by broth dilution method; outline: as §1
[41] = system: Streptococcus viridans; test: Antimicrobial activity against Viridans streptococcus L20 with gyrB Ser494Thr, parC Ser52Gly and Asn91Asp mutation by broth dilution method; outline: as §1
[42] = system: Streptococcus viridans; test: Antimicrobial activity against Viridans streptococcus L21 with gyrB Ser494Thr and parC Lys137Asn mutation by broth dilution method; outline: as §1
[43] = system: Streptococcus viridans; test: Antimicrobial activity against Viridans streptococcus L26 gyrA Ser81Phe and parC Lys137Asn mutation by broth dilution method; outline: as §1

Measured: MIC

C[C@H]1COc2c(N3CCN(C)CC3)c(F)cc3c(=O)c(C(=O)O)cn1c23.C[C@H]1COc2c(N3CCN(C)CC3)c(F)cc3c(=O)c(C(=O)O)cn1c23.O [LEVOFLOXACIN]
< 0.25 µg/mL: [23]
≥ 32 µg/mL: [21] | [34]
16 µg/mL: [43]
0.5 µg/mL: [24] | [25] | [26]
32 µg/mL: [20]
1 µg/mL: [1] | [2] | [3] | [4] | [5] | [6] | [7] | [8] | [9] | [10] | [11] | [12] | [22] | [27] | [28] | [29] | [30] | [32] | [37] | [38]
2 µg/mL: [13] | [14] | [15] | [16] | [17] | [18] | [19] | [31] | [33] | [35] | [36] | [39] | [40] | [41] | [42]

Reference: ChEMBL document CHEMBL1155167, “Fluoroquinolone resistance in atypical pneumococci and oral streptococci: evidence of horizontal gene transfer of fluoroquinolone resistance determinants from Streptococcus pneumoniae” (2007)
